In article PMC7825275 (Cancer chemotherapy and pharmacology, 2019):

Columns and labels:
[1] = Ultrafilterable carboplatin; type: in vivo, human
How it was run: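 Ultrafilterable platinum was measured by atomic absorption spectrophotometry in patient plasma. […] Plasma was spun at ~1,000 x g for 10 min and stored at −70°C or colder. Parameters were derived non-compartmentally. AUC targeting bias and precision were taken as mean prediction error and root mean squared prediction error. Cycles were compared by 2-sided exact Wilcoxon signed rank.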

[2] = tested on: patients with advanced solid tumors; type: in vivo, human; conditions: with veliparib 100 mg BID and carboplatin AUC 6
How it was run: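 Standard 3+3 escalation with modified Fibonacci steps. Oral veliparib was given every 12 h on days 1–7 of 21-day cycles, with IV carboplatin/paclitaxel on day 3. For the first 46 patients, cycle 1 was chemotherapy alone and DLT was scored in cycle 2; afterwards all three agents were given in cycle 1, which was the DLT cycle. Growth factors were barred in cycles 1–2. MTD was the highest dose with ≤1/6 DLTs.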

[3] = Paclitaxel plasma pharmacokinetics; type: in vivo, human; conditions: cycle 1 (veliparib -) vs cycle 2 (veliparib +)
How it was run: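 Patient plasma from heparinized blood drawn pre-dose and at 0.5–24 h after start of IV paclitaxel infusion, in the chemotherapy-alone lead-in cycle and in the veliparib cycle (day 3). Samples were spun at ~1,000 x g for 10 min and plasma held at −70°C or colder. Quantitation was by LC-MS/MS with [13C6]-paclitaxel internal standard. Parameters were derived non-compartmentally and paired cycles compared by 2-sided exact Wilcoxon signed rank.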

patients = conditions: days 1-5, with veliparib 10 mg bid; cited from earlier work
[4] = tested on: patients with advanced solid tumors; assay: Toxicity by grade; type: in vivo, human; conditions: initial cycle of carboplatin and paclitaxel without veliparib
How it was run: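 Adverse events were tabulated descriptively as maximum grade in three groups: the chemotherapy-only lead-in cycle, the first veliparib-containing cycle, and all cycles. CBC and serum chemistry including liver function tests were drawn weekly during cycles 1–2, then at the start of every cycle. Veliparib was oral, twice daily on days 1–7; carboplatin/paclitaxel were IV every 21 days.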

Compound: N.N.O=C([O-])C1(C(=O)[O-])CCC1.[Pt+2] [carboplatin]
- Carboplatin exposure, effect of the presence of veliparib or veliparib dose ([1]; cycle 1 (veliparib -) vs cycle 2 (veliparib +)): not impacted
- ME as % of AUC 6 mg•min/mL ([1]; in the absence of veliparib): 31%
- RMSE as % of AUC 6 mg•min/mL ([1]; in the absence of veliparib): 57%
- ME as % of AUC 6 mg•min/mL ([1]; in the presence of veliparib): 22%
- RMSE as % of AUC 6 mg•min/mL ([1]; in the presence of veliparib): 45%

Compound: CC(=O)O[C@H]1C(=O)[C@@]2(C)[C@H]([C@H](OC(=O)c3ccccc3)[C@]3(O)C[C@H](OC(=O)[C@H](O)[C@@H](NC(=O)c4ccccc4)c4ccccc4)C(C)=C1C3(C)C)[C@]1(OC(C)=O)CO[C@@H]1C[C@@H]2O [paclitaxel]
- MTD and RP2D, paclitaxel dose [2]: 200 mg/m^2
- paclitaxel exposure, effect of the presence of veliparib or veliparib dose [3]: not impacted

Compound: CC[C@@]1(O)C(=O)OCc2c1cc1n(c2=O)Cc2cc3c(CN(C)C)c(O)ccc3nc2-1 [topotecan]
- MTD, topotecan dose (patients): 0.6 mg

Compound: carboplatin and paclitaxel
- neutropenia grade 3 [4]: 20%
- neutropenia grade 4 [4]: 24%
- neutropenia, % of patients [4]: 56%
